From ChEMBL document CHEMBL5036380, “New Highly Potent NLRP3 Inhibitors: Furanochalcone Velutone F Analogues” (ACS Med Chem Lett, 2022)
Active and inactive are the calls of the source. The calls are words filed in the database; no cut-off is given here.

What was measured:
THP-1 [1] = assay: Antiinflammatory activity in human THP-1 cells assessed as blockade of caspase 1 p20 in LPS stimulation followed by pretreatment for 40 min before induced with nigericin for 40 min measured by western blot analysis; assay type: functional, cell-based; conditions: time 80.0 min
In short: (§1)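 PMA-differentiated THP-1 cells were primed with LPS, exposed to graded compound doses for 40 min, then given nigericin for 40 min. Supernatants were immunoblotted for IL-1β and caspase-1. Cell extracts were immunoblotted for NLRP3, pro-IL-1β and pro-caspase-1.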

[2] = biological target: NACHT, LRR and PYD domains-containing protein 3 (Homo sapiens) (UniProt Q96P20); assay: Inhibition of NLRP3 inflammasome activation in LPS/nigericin-treated human THP-1 cells assessed as blockade of […] caspase 1 p20 in LPS stimulation followed by pretreatment for 40 min before induced with nigericin for 40 min measured by western blot analysis; assay type: cell-based; conditions: time 80.0 min; in short: as §1
THP-1 [3] = assay: Effect on IL-1beta expression in LPS-stimulated human THP-1 cells at 1 uM preincubated for 40 mins followed by LPS stimulation and measured after 3 hrs by Western blot analysis; assay type: functional, cell-based; conditions: time 220.0 min
In short: (§2)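 THP-1 cells were given compound for 40 min, then primed with LPS for 3 h. Medium supernatant was analysed for TNF-α. Cell extracts were immunoblotted for pro-IL-1β and NLRP3.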

THP-1 [4] = assay: Effect on TNFalpha expression in LPS-stimulated human THP-1 cells at 1 uM preincubated for 40 mins followed by LPS addition and measured after 3 hrs by Western blot analysis; assay type: functional, cell-based; conditions: time 220.0 min; in short: as §2
THP-1 [5] = assay: Effect on TNFalpha expression in LPS-stimulated human THP-1 cells preincubated for 40 mins followed by LPS addition and measured after 3 hrs by Western blot analysis; assay type: functional, cell-based; conditions: time 220.0 min; in short: as §2
THP-1 [6] = assay: Effect on ASC oligomerization in LPS/nigericin stimulated human THP-1 cells assessed as ASC specks in LPS stimulation for 3 hrs followed by pretreatment for 40 min before induced with nigericin for 40 min by ASC and DAPI staining based immunofluorescent microscopy; assay type: functional, cell-based; conditions: time 80.0 min
In short: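 THP-1 cells were LPS-primed, treated with compound, then activated with nigericin. Endogenous ASC was visualized by immunofluorescence microscopy. The proportion of cells with ASC specks was counted, with NLRP3 KO THP-1 cells as comparison.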

[7] = biological target: NACHT, LRR and PYD domains-containing protein 3 (Homo sapiens) (UniProt Q96P20); assay: Binding affinity to NLRP3 in LPS stimulated human THP-1cells assessed as prevention of pronase-mediated protein degradation at 0.01 to 1mM incubated 50 mins before pronase treatment by label-free DARTS assay
In short: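 Drug affinity responsive target stability: THP-1 lysates were incubated with compound (0.01–1 mM), then digested with pronase. NLRP3 remaining was detected by immunoblot.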

[8] = AUC (0 to t) in Sprague-Dawley rat at 10 mg/kg, iv measured up to 24 hrs by LC-MS/MS analysis; assay type: ADME, organism-based; design: route intravenous, dose 10 mg/kg, time <=24; conditions: in vivo
In short: (§3)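 Single doses given intravenously (10 mg/kg) or orally (10, 30, 90 mg/kg); plasma levels quantified by LC/MS/MS at multiple time points. Parameters reported as mean values: AUC0–t, CL, Cmax, T1/2, Tmax, and %F based on AUC.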

[9] = AUC (0 to t) in Sprague-Dawley rat at 30 mg/kg, po measured up to 24 hrs by LC-MS/MS analysis; assay type: ADME, organism-based; design: route oral, dose 30 mg/kg, time <=24; conditions: in vivo; in short: as §3
[10] = Clearance in Sprague-Dawley rat at 10 mg/kg, iv measured up to 24 hrs by LC-MS/MS analysis; assay type: ADME, organism-based; conditions: in vivo; in short: as §3
[11] = Cmax in Sprague-Dawley rat at 10 mg/kg, po measured up to 24 hrs by LC-MS/MS analysis; assay type: ADME, organism-based; design: route oral, dose 10 mg/kg, time <=24; conditions: in vivo; in short: as §3
[12] = Tmax in Sprague-Dawley rat at 30 mg/kg, po measured up to 24 hrs by LC-MS/MS analysis; assay type: ADME, organism-based; conditions: in vivo; in short: as §3
[13] = Tmax in Sprague-Dawley rat at 90 mg/kg, po measured up to 24 hrs by LC-MS/MS analysis; assay type: ADME, organism-based; conditions: in vivo; in short: as §3
[14] = Oral bioavailability in Sprague-Dawley rat at 90 mg/kg measured up to 24 hrs by LC-MS/MS analysis; assay type: ADME, organism-based; conditions: in vivo; in short: as §3
Spleen = assay: Downregulation of IL-1beta level in spleen of LPS treated C57BL/6J mouse at 10 mg/kg, iv measured after 6 hrs by ELISA

Chain of NACHT, LRR and PYD domains-containing protein 3 (Homo sapiens) (Q96P20 whole entry, the tested form may be a part): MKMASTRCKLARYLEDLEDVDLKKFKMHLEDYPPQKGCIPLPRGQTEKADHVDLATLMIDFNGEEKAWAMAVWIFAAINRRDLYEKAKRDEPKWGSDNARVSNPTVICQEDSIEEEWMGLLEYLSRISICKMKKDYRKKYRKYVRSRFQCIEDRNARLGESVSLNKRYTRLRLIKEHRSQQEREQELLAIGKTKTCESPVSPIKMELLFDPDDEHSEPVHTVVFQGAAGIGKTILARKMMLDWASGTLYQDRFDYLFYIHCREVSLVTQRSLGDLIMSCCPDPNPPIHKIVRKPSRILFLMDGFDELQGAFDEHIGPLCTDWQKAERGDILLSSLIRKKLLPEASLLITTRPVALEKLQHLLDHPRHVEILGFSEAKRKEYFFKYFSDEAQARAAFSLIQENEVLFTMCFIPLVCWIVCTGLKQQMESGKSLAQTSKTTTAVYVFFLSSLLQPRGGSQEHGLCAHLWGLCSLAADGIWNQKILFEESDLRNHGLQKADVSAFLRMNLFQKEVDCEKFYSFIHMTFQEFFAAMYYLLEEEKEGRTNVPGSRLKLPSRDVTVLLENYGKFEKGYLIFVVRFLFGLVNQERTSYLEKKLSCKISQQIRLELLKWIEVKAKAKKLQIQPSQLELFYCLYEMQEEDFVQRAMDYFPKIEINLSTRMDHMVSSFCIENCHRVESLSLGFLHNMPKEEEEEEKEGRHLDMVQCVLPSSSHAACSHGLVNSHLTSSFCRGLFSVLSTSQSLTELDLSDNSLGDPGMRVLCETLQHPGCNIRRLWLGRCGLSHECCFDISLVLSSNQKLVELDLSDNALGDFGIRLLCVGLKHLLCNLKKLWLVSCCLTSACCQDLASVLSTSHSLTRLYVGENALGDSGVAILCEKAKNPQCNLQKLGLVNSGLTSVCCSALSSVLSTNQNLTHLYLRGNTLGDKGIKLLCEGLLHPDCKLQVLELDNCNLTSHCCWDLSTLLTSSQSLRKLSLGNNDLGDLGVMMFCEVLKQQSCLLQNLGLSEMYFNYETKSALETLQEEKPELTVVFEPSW

- inhibition [2]: inactive
- Activity [7]: Dose-Dependent Effect
- AUC(0-t) at 24 h [8]: 106 ng·h/mL
- AUC(0-t) at 24 h [9]: 15.8 ng·h/mL
- CL [10]: 2229.2 mL/min/kg
- Cmax [11]: 3.35 ng/mL
- Tmax [12]: 1.26 h
- Tmax [13]: 4.21 h
- bioavailability [14]: 2.47%
SMILES: COc1cc(/C=C/C(=O)c2ccc(F)cc2)c(OC)cc1Br
- Activity (THP-1 [1]): Dose-Dependent Effect
- Activity (THP-1 [3]): inactive
- Activity (THP-1 [4]): inactive
- Activity (THP-1 [5]): inactive
- Activity (THP-1 [6]): Active
- Activity (Spleen): Active
